Experiment [1] in a line: UV filtering activity of the compound assessed as UVA protection factor value relative to control. The experiment is classed as functional. The method in brief: (§1)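 Spectra recorded on methanolic solutions at 0.000034 (± 0.0000033) M. Absorbance converted to transmittance by A(λ) = −Log[T(λ)], and SPF, UVA/UVB ratio, UVAPF and critical wavelength derived from the transmittance spectrum. Method adapted from the official in vitro SPF method; UVAPF per ISO-24443. PBSA served as reference.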

A short description of experiment [2]: Antioxidant activity assessed as AAPH-induced radical scavenging activity by measuring trolox equivalents for oxygen radical absorbance capacity measured at 5 mins intervals up to 30 mins by ORAC-FL assay. In kind it is functional. Put shortly: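 Fluorescein (85 nM) as target, AAPH as peroxyl radical generator, 0.2 mL final volume. Compounds dissolved in methanol and diluted in phosphate buffer pH 7.4. Fluorescence read at ex 485/em 538 nm, 37 °C, every 5 min up to 30 min after AAPH. Value from difference in areas under fluorescein decay curves, blank vs sample. Trolox calibration 40–240 µM; µmol TE per gram compound.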

For experiment [3], the system named is K562. The experiment can be described thus: Antiproliferative activity against human K562 cells after 7 days by Coulter counter method. In kind it is functional, cell-based. The settings on record: K562, 168 h. Put shortly: (§2)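 RPMI 1640 with 10% FBS, penicillin, streptomycin and 2 mM glutamine, pH 7.2, 37 °C, 5% CO2. Stocks 20 mM in MeOH/DMSO 10%, diluted in MeOH, added at serial dilutions. Cells suspended in physiological solution and counted by Coulter counter. IC50 = 50% growth inhibition while untreated cells in log phase. Untreated cells as negative control on every plate.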

Experiment [4] in a line: Antioxidant activity assessed as DPPH free radical scavenging activity by measuring trolox equivalent by spectrophotometric analysis. In kind it is functional. The method in brief:
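Diluted compound solution (0.750 mL) added to 1.5 mL methanolic DPPH. Absorbance decrease read at 517 nm. Blank was DPPH plus methanol. Inhibition % = [(AB−As)/AB]×100. Trolox calibration curve used as standard.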

Experiment [5] can be described thus: UV filtering activity of the compound assessed as solar protection factor relative to control. The experiment is classed as functional. The method in brief: as §1
Experiment [6] is described as follows: UV filtering activity of the compound assessed as UVA/UVB ratio. In kind it is functional. The method in brief: as §1
Experiment [7] in a line: UV filtering activity of the compound assessed as wavelength at which the integral of the spectral absorbance curve reaches 90% of area under the curve from 290 to 400 nm. In kind it is functional. The method in brief:
as §1

A short description of experiment [8]: UV filtering activity of the compound assessed as maximum absorption wavelength. In kind it is functional. Put shortly:
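UV absorption spectrum recorded in methanol at 0.000034 (± 0.0000033) M; wavelength of maximum absorption taken, together with molar extinction coefficient.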

Experiment [9] can be described thus: Antioxidant activity assessed as ferric ion reducing activity by measuring trolox equivalents after 10 mins by FRAP assay. The experiment is classed as functional. The method in brief:
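Reagent made fresh: 0.1 M acetate buffer pH 3.6, 10 mM TPTZ in 40 mM HCl and 20 mM FeCl3 at 10:1:1 (v/v/v). Diluted sample (0.1 mL) added to 1.9 mL reagent; solvent used for blank. Absorbance at 593 nm after 10 min, increase taken over blank. Expressed as Trolox activity from calibration curve.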

Experiment [10] is described as follows: Antiproliferative activity against human Colo38 cells after 7 days by Coulter counter method. In kind it is functional, cell-based. Conditions: 168 h. Put shortly:
as §2

The test system of experiment [11] is K562. The experiment can be described thus: Induction of erythroid differentiation on human K562 cells after 5 days by benzidine staining-based assay. The experiment is classed as functional. Put shortly:
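K562 cells treated in culture, then scored for erythroid differentiation by benzidine staining with 0.2% benzidine in 5 M glacial acetic acid and 10% H2O2. Assayed after 5, 6 and 7 days of treatment; value given as percentage of differentiated cells.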

The term IC50 denotes the concentration needed to halve the response being measured. Lower therefore signals higher potency.

In the case of `O=C(N/N=C/c1cccc(O)c1)c1cc2ccccc2o1`, the UVAPF in experiment [1] came to 2.45. Besides, the Activity in [2] was determined as 6790 µmolequiv/g; in experiment [4], 76.7 µmolequiv/g; in [7] it was 353 nm; in [8] it was 314 nm; in experiment [9], 1670 µmolequiv/g. The IC50 with K562 [3] came out at 52.4 µM; in [10], 6.2 µM. For the same compound, in [5], the SPF stood at 7.58. The Ratio in experiment [6] came to 0.85.
Take `O=C(N/N=C/c1ccc(O)c(O)c1O)c1cc2ccccc2o1`: the UVAPF in experiment [1] is 2.45. Moreover, the Activity in [2] worked out at 5260 µmolequiv/g; in experiment [4], 9210 µmolequiv/g; in experiment [7], 353 nm; in experiment [8], 336 nm; in [9] it was 13200 µmolequiv/g. The IC50 is 6 µM in the experiment with K562 [3] and 6.48 µM in experiment [10]. Further, the SPF in experiment [5] was 7.58. The Ratio in experiment [6] came out at 0.85.
Take `O=C(N/N=C/c1ccc(O)cc1O)c1cc2ccccc2o1`: the UVAPF in experiment [1] stood at 1.5. For the same compound, the Activity amounted to 9380 µmolequiv/g in [2]; 149 µmolequiv/g in experiment [4]; 342 nm in [7]; 5% in the experiment with K562 [11]; 343 nm in experiment [8]; 1210 µmolequiv/g in experiment [9]. Also, the IC50 is 4.3 µM in the experiment with K562 [3] and 0.57 µM in experiment [10]. In addition, the SPF in experiment [5] amounted to 10.2. Further, the Ratio in [6] was 0.26.
With `O=C(N/N=C/c1ccc(O)cc1)c1cc2ccccc2o1`, in experiment [1], the UVAPF is 1.03. The Activity worked out at 26100 µmolequiv/g in [2]; 45.8 µmolequiv/g in experiment [4]; 322 nm in experiment [7]; 328 nm in [8]; 2290 µmolequiv/g in [9]. Also, the half-inhibitory concentration (IC50) in the experiment with K562 [3] came to 79.9 µM; in experiment [10], 39.4 µM. Besides, the SPF in experiment [5] came to 3.4. Further, the Ratio in [6] came out at 0.29.
Regarding `O=C(N/N=C/c1cc(O)ccc1O)c1cc2ccccc2o1`, the UVAPF in experiment [1] is 2.38. In addition, the Activity in experiment [2] was found to be 19000 µmolequiv/g; in experiment [4], 6200 µmolequiv/g; in [7], 366 nm; in [8], 306 nm; in experiment [9] it was 6970 µmolequiv/g. Further, the IC50 was determined as 36.8 µM with K562 [3] and 6.26 µM in experiment [10]. Also, the SPF in experiment [5] was determined as 2.18. In addition, in [6], the Ratio was determined as 1.33.
Turning to `O=S(=O)(O)c1ccc2[nH]c(-c3ccccc3)nc2c1`, the UVAPF in experiment [1] stood at 5.1. In addition, the SPF in experiment [5] turned out to be 1.68. Also, the Ratio in experiment [6] amounted to 1.27. Further, the Activity in experiment [7] came to 394 nm; in experiment [8], 302 nm.
Turning to `O=C(N/N=C/c1c(O)cc(O)cc1O)c1cc2ccccc2o1`, the UVAPF in [1] was found to be 2.02. The Activity in experiment [2] is 3560 µmolequiv/g; in experiment [4], 1140 µmolequiv/g; in experiment [7] it was 366 nm; in experiment [8], 345 nm; in experiment [9], 4020 µmolequiv/g. The IC50 stood at 64 µM with K562 [3] and 24.4 µM in [10]. For the same compound, the SPF in experiment [5] worked out at 1.99. Moreover, in [6], the Ratio turned out to be 1.32.
Turning to `O=C(N/N=C/c1c(O)ccc2ccccc12)c1cc2ccccc2o1`, the UVAPF in experiment [1] was found to be 2.85. Moreover, the values for the IC50 (in the experiment with K562 [3]; in experiment [10]) were 4.5 µM and 3.01 µM, respectively. For the same compound, the Activity in experiment [4] turned out to be 132 µmolequiv/g; in experiment [7] it was 359 nm; in [8], 329 nm; in experiment [9] it was 132 µmolequiv/g. Also, the SPF in [5] came out at 8.82. In experiment [6], the Ratio is 0.39.
For `CCN(CC)c1ccc(/C=N/NC(=O)c2cc3ccccc3o2)c(O)c1`, the UVAPF in [1] was 3.6. Moreover, the Activity in experiment [2] came out at 22100 µmolequiv/g; in experiment [4], 1010 µmolequiv/g; in experiment [7], 387 nm; in experiment [8] it was 381 nm; in experiment [9] it was 4150 µmolequiv/g. Moreover, the figures for the IC50 (in the experiment with K562 [3]; in experiment [10]) were 0.52 µM and 0.44 µM, respectively. For the same compound, the SPF in [5] turned out to be 2.59. Besides, the Ratio in experiment [6] is 1.29.
In the case of `O=C(N/N=C/c1cc(Cl)ccc1O)c1cc2ccccc2o1`, the UVAPF in experiment [1] was found to be 2.89. The IC50 in the experiment with K562 [3] worked out at 3.7 µM; in experiment [10] it was 2.02 µM. Also, the Activity entry in experiment [4] was “Below limit of detection”; in experiment [7], 357 nm; in experiment [8], 310 nm; in [9] it was 46.3 µmolequiv/g. Further, the SPF in experiment [5] amounted to 5.78. Further, the Ratio in experiment [6] was found to be 1.14.
For `COc1cc(/C=N/NC(=O)c2cc3ccccc3o2)ccc1O`, the UVAPF in experiment [1] was 5.57. For the same compound, the Activity in experiment [2] is 10900 µmolequiv/g; in experiment [4], 101 µmolequiv/g; in experiment [7], 371 nm; with K562 [11], 5%; in experiment [8] it was 334 nm; in experiment [9], 3100 µmolequiv/g. Also, the IC50 was found to be 5.6 µM in the experiment with K562 [3] and 49 µM in experiment [10]. The SPF in experiment [5] came out at 3.36. In addition, the Ratio in experiment [6] was 2.33.
